ChEMBL document CHEMBL1153488, “Discovery of (3-endo)-3-(2-cyano-2,2-diphenylethyl)-8,8-dimethyl-8-azoniabicyclo[3.2.1]octane bromide as an efficacious inhaled muscarinic acetylcholine receptor antagonist for the treatment of COPD” (Bioorg Med Chem Lett, 2009)
Activity calls are given as the source filed them. The rule behind the calls is not given here.

What was measured:
[1] = target: T1, Muscarinic acetylcholine receptor M1 (Homo sapiens) (UniProt P11229); test: Agonist activity at human cloned muscarinic M1 receptor expressed in CHO cells assessed as effect on calcium mobilization by FLIPR; assay type: functional, cell-based
T1 sequence (whole entry): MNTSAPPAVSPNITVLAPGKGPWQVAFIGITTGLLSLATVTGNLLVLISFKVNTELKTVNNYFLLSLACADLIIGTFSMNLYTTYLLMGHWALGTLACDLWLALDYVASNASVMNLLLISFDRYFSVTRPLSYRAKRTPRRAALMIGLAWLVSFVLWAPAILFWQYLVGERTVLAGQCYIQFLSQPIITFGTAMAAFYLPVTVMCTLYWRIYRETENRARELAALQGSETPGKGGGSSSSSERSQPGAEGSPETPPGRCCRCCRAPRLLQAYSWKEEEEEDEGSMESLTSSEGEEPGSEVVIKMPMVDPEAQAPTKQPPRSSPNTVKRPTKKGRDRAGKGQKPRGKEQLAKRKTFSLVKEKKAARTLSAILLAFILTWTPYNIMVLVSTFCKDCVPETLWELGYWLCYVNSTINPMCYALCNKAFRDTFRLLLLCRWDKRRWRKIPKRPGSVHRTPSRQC
Method in brief: (§1)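 CHO cells stably carrying cloned human M1, M2 or M3 receptor; compound applied alone and checked for direct receptor stimulation, read as calcium mobilization on a standard FLIPR protocol.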

[2] = target: T2, Muscarinic acetylcholine receptor M2 (Homo sapiens) (UniProt P08172); test: Agonist activity at human cloned muscarinic M2 receptor expressed in CHO cells assessed as effect on calcium mobilization by FLIPR; assay type: functional, cell-based; method in brief: as §1
T2 sequence (whole entry): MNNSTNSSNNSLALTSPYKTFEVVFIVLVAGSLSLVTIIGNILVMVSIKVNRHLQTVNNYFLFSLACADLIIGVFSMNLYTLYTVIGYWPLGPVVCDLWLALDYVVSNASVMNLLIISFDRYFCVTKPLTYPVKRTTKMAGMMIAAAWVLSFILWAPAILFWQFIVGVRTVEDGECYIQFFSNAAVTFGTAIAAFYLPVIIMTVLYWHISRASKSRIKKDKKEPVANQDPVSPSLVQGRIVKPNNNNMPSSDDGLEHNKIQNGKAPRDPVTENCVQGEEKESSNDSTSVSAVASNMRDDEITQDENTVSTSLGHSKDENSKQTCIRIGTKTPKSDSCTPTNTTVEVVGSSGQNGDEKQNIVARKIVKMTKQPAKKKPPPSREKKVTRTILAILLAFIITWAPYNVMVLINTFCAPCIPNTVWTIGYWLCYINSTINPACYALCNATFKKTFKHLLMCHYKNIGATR

[3] = target: T3, Muscarinic acetylcholine receptor M3 (Homo sapiens, UniProt P20309); test: Antagonist activity against human cloned muscarinic M3 receptor expressed in CHO cells assessed as inhibition of acetylcholine-induced calcium mobilization by FLIPR; assay type: functional, cell-based
[4] = target: T3, Muscarinic acetylcholine receptor M3; test: Agonist activity at human cloned muscarinic M3 receptor expressed in CHO cells assessed as effect on calcium mobilization by FLIPR; assay type: functional, cell-based; method in brief: as §1
[5] = target: T4, Muscarinic acetylcholine receptor M2 (Homo sapiens, UniProt P08172); test: Antagonist activity against human cloned muscarinic M2 receptor expressed in CHO cells assessed as inhibition of acetylcholine-induced calcium mobilization by FLIPR; assay type: functional, cell-based
T4 sequence (P08172 whole entry): T2 sequence (whole entry)

[6] = target: T5, Muscarinic acetylcholine receptor M1 (Homo sapiens, UniProt P11229); test: Antagonist activity against human cloned muscarinic M1 receptor expressed in CHO cells assessed as inhibition of acetylcholine-induced calcium mobilization by FLIPR; assay type: functional, cell-based
T5 sequence (P11229 whole entry): T1 sequence (whole entry)

[7] = target: T3, Muscarinic acetylcholine receptor M3; test: Displacement of [3H]N-methyl Scopolamine from human cloned muscarinic M3 receptor expressed in CHO cell membrane; assay type: cell membranes
Method in brief: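 SPA-format competition binding on membranes from CHO cells expressing the human M3 receptor, against 0.5 nM [3H]-N-methyl scopolamine. Ki values are the mean of two or more independent assays.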

[8] = target: T5, Muscarinic acetylcholine receptor M1; test: Displacement of [3H]N-methyl Scopolamine from human cloned muscarinic M1 receptor expressed in CHO cell membrane; assay type: cell membranes
Method in brief: (§2)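 SPA format with CHO cell membrane preparations bearing human M1 or M2 receptor; competition versus 0.5 nM [3H]-N-methyl scopolamine; Ki reported; mean of two or more independent assays.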

[9] = target: T5, Muscarinic acetylcholine receptor M1; test: Antagonist activity against human cloned muscarinic M1 receptor expressed in CHO cells assessed as inhibition of acetylcholine-induced calcium mobilization by measuring ratio of acetylcholine EC50 in presence and absence of compound by FLIPR assay; assay type: functional, cell-based; details: read-out: pA2 (converted)
Method in brief: (§3)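 Run as pA2 determination on FLIPR in CHO cells expressing human M1 or M2 receptor: ACh concentration–response run with and without a single concentration of compound, calcium mobilization read, and the ratio of ACh EC50 values used to derive pA2.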

[10] = test system: Mus musculus; test: Bronchoprotection in Balb/C mouse bronchoconstriction model assessed as inhibition of aerosolized methacholin-induced bronchoconstriction at 5 ug administered intranasally 24 hrs before methacholin challenge; assay type: functional
[11] = target: T4, Muscarinic acetylcholine receptor M2; test: Displacement of [3H]N-methyl Scopolamine from human cloned muscarinic M2 receptor expressed in CHO cell membrane; assay type: cell membranes; method in brief: as §2
[12] = target: T3, Muscarinic acetylcholine receptor M3; test: Antagonist activity against human cloned muscarinic M3 receptor expressed in CHO cells assessed as inhibition of acetylcholine-induced calcium mobilization by measuring ratio of acetylcholine EC50 in presence and absence of compound by FLIPR assay; assay type: functional, cell-based; details: read-out: pA2 (converted)
Method in brief: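 CHO cells expressing cloned human M3 receptor, stimulated with ACh. Calcium mobilization read by a standard FLIPR protocol. ACh EC50 was measured with and without a single concentration of compound, and pA2 was derived from the ratio of the EC50s.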

[13] = target: T4, Muscarinic acetylcholine receptor M2; test: Antagonist activity against human cloned muscarinic M2 receptor expressed in CHO cells assessed as inhibition of acetylcholine-induced calcium mobilization by measuring ratio of acetylcholine EC50 in presence and absence of compound by FLIPR assay; assay type: functional, cell-based; details: read-out: pA2 (converted); method in brief: as §3
[14] = test system: Mus musculus; test: Bronchoprotection in Balb/C mouse bronchoconstriction model assessed as inhibition of aerosolized methacholin-induced bronchoconstriction at 50 ug administered intranasally 24 hrs before methacholin challenge; assay type: functional
Method in brief: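 Conscious mice given compound by inhalation at 50 µg per mouse 24 h before challenge with aerosolized methacholine; bronchoconstriction inhibition recorded.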

[15] = test system: Mus musculus; test: Bronchoprotection in Balb/C mouse bronchoconstriction model assessed as inhibition of aerosolized methacholin-induced bronchoconstriction at 0.5 ug administered intranasally before 0.25 to 48 hrs before methacholin challenge; assay type: functional, organism-based
Method in brief: (§4)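 Balb/C mice (n = 4) dosed intranasally at 0.5 or 5.0 µg per mouse, then challenged with aerosolized methacholine 30 mg/ml for 2 min at 0.25–48 h after dosing; Penh by plethysmography over 5 min, expressed as post-drug/pre-drug Penh ratio.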

[16] = test system: Mus musculus; test: Bronchoprotection in Balb/C mouse bronchoconstriction model assessed as inhibition of aerosolized methacholin-induced bronchoconstriction at 5 ug administered intranasally before 0.25 to 48 hrs before methacholin challenge; assay type: functional, organism-based; method in brief: as §4
[17] = test system: Mus musculus; test: Bronchoprotection in Balb/C mouse bronchoconstriction model assessed as inhibition of aerosolized methacholin-induced bronchoconstriction administered intranasally before 5 hrs before methacholin challenge; assay type: functional, organism-based
Method in brief: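 Balb/C mice (n = 4) dosed intranasally across a dose range (µg/mouse), challenged 5 h later with aerosolized methacholine 30 mg/ml for 2 min; Penh by whole-body plethysmography over 5 min; ratio of post-drug to pre-drug Penh (1.0 = 0% inhibition, 0.0 = 100%); ED50 from dose–response.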

SMILES	Activity [1]	Activity [2]	IC50 [3] [nM]	Activity [4]	IC50 [5] [nM]	IC50 [6] [nM]	Ki [7] [nM]	Ki [8] [nM]	Kb [9] [nM]	inhibition (INH) [10] [%]	Ki [11] [nM]	Kb [12] [nM]	Kb [13] [nM]	inhibition (INH) [14] [%]	Activity [15]	Activity [16]	Activity [17]
CN1[C@@H]2CC[C@H]1C[C@@H](CC(CNC(N)=O)(c1ccccc1)c1ccccc1)C2	inactive	inactive	6400	inactive	5340	3830	–	–	–	–	–	–	–	–	–	–	–
CC(=O)NCC(C[C@H]1C[C@H]2CC[C@@H](C1)N2C)(c1ccccc1)c1ccccc1	inactive	inactive	2900	inactive	3480	2200	–	–	–	–	–	–	–	–	–	–	–
C[N+]1(C)[C@@H]2CC[C@H]1C[C@@H](CC(CO)(c1ccccc1)c1ccccc1)C2.[Br-]	inactive	inactive	< 10	inactive	< 10	< 10	2.51	1.26	1.58	23	3.98	3.16	5.01	–	–	–	–
CN1[C@@H]2CC[C@H]1C[C@@H](CC(CNC(=O)NCc1ccccc1)(c1ccccc1)c1ccccc1)C2	inactive	inactive	1340	inactive	1270	1020	–	–	–	–	–	–	–	–	–	–	–
CCNC(=O)NCC(C[C@H]1C[C@H]2CC[C@@H](C1)N2C)(c1ccccc1)c1ccccc1	inactive	inactive	1940	inactive	1550	1280	–	–	–	–	–	–	–	–	–	–	–
CN1[C@@H]2CC[C@H]1C[C@@H](CC(O)(c1ccccc1)c1ccccc1)C2	inactive	inactive	< 10	inactive	< 10	< 10	2	0.501	0.794	–	6.31	2.51	3.98	<5	–	–	–
CN1[C@@H]2CC[C@H]1C[C@@H](CC(C#N)(c1ccccc1)c1ccccc1)C2	inactive	inactive	< 10	inactive	< 10	< 10	0.158	0.1	0.0158	11	0.501	0.0631	0.316	–	–	–	–
CN1[C@@H]2CC[C@H]1C[C@@H](CC(C(=O)NCc1ccccc1)(c1ccccc1)c1ccccc1)C2	inactive	inactive	839	inactive	545	596	–	–	–	–	–	–	–	–	–	–	–
CN1[C@@H]2CC[C@H]1C[C@@H](CC(CO)(c1ccccc1)c1ccccc1)C2	inactive	inactive	< 10	inactive	< 10	< 10	2.51	1	1.26	15	12.6	3.98	6.31	–	–	–	–
C[N+]1(C)[C@@H]2CC[C@H]1C[C@@H](CC(C#N)(c1ccccc1)c1ccccc1)C2.[Br-]	inactive	inactive	< 10	inactive	< 10	< 10	0.0631	0.0501	0.00398	>95	0.158	0.02	0.0501	–	Active	Active	Dose-dependent effect
CN1[C@@H]2CC[C@H]1C[C@@H](CC(c1ccccc1)(c1ccccc1)c1ccccc1)C2	inactive	inactive	206	inactive	1200	105	–	–	–	–	–	–	–	–	–	–	–
CN1[C@@H]2CC[C@H]1C[C@@H](CC(CNS(C)(=O)=O)(c1ccccc1)c1ccccc1)C2	inactive	inactive	2730	inactive	2120	1600	–	–	–	–	–	–	–	–	–	–	–
CN1[C@@H]2CC[C@H]1C[C@@H](CC(C(=O)O)(c1ccccc1)c1ccccc1)C2	inactive	inactive	687	inactive	240	277	–	–	–	–	–	–	–	–	–	–	–
C[N+]1(C)[C@@H]2CC[C@H]1C[C@@H](CC(O)(c1ccccc1)c1ccccc1)C2.[Br-]	inactive	inactive	< 10	inactive	< 10	< 10	3.16	1.58	0.251	34	3.98	0.501	0.501	–	–	–	–
CN1[C@@H]2CC[C@H]1C[C@@H](CC(CNS(=O)(=O)c1ccccc1)(c1ccccc1)c1ccccc1)C2	inactive	inactive	1060	inactive	458	770	–	–	–	–	–	–	–	–	–	–	–
